Measurements published in ChEMBL document CHEMBL4118063, “Design, synthesis and evaluation of aromatic heterocyclic derivatives as potent antifungal agents” (Eur J Med Chem, 2017).
≈ marks a conversion by molar mass, not a printed value.

Experiments:
Type in all cases: functional
Candida tropicalis = test: Antifungal activity against Candida tropicalis cgmcc 2.3739 by broth microdilution method
Outline: (§1)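 Serial twofold-style dilution in growth medium per NCCLS broth microdilution guidelines. Compounds dissolved in DMSO before dilution. Fluconazole and itraconazole served as positive controls. MIC was read as the lowest concentration that prevents visible fungal growth.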

Candida albicans [1] = test: Antifungal activity against Candida albicans ATCC SC5314 by broth microdilution method; outline: as §1
Cryptococcus neoformans = test: Antifungal activity against Cryptococcus neoformans cgmcc 2.3161 by broth microdilution method; outline: as §1
Aspergillus fumigatus = test: Antifungal activity against Aspergillus fumigatus GIM 3.524 by broth microdilution method; outline: as §1
Candida albicans [2] = test: Antifungal activity against Candida albicans CPCC 400523 by broth microdilution method; outline: as §1

MIC (Candida tropicalis) [µg/mL]	MIC (Candida albicans [1]) [µg/mL]	MIC (Cryptococcus neoformans) [µg/mL]	MIC (Aspergillus fumigatus) [µg/mL]	MIC (Candida albicans [2]) [µg/mL]	SMILES
0.0625 (≈ 0.165 µM)	0.25 (≈ 0.659 µM)	8 (≈ 21.1 µM)	> 16	1 (≈ 2.64 µM)	CC(C)OC(=O)[C@H](Cn1ccnc1)NC(=O)c1cnc(-c2ccccc2)nc1
8 (≈ 21.8 µM)	> 16	> 16	> 16	> 16	CC(C)OC(=O)[C@H](Cn1ccnc1)NC(=O)c1ccc(-c2ccccc2)o1
0.0625 (≈ 0.163 µM)	> 16	2 (≈ 5.2 µM)	> 16	> 16	CC(C)OC(=O)[C@H](Cn1ccnc1)NC(=O)c1nc(-c2ccccc2)cs1
0.0312 (≈ 0.0809 µM)	1 (≈ 2.59 µM)	2 (≈ 5.18 µM)	8 (≈ 20.7 µM)	2 (≈ 5.18 µM)	CC(C)OC(=O)[C@H](Cn1ccnc1)NC(=O)c1cc(-c2ccc(F)cc2)on1
0.0312 (≈ 0.0677 µM)	0.0312 (≈ 0.0677 µM)	2 (≈ 4.34 µM)	> 16	0.125 (≈ 0.271 µM)	CC(C)COC(=O)[C@H](Cn1ccnc1)NC(=O)c1cc(-c2ccc(Br)cc2)on1
0.125 (≈ 0.318 µM)	0.25 (≈ 0.635 µM)	2 (≈ 5.08 µM)	> 16	0.5 (≈ 1.27 µM)	CC(C)COC(=O)[C@H](Cn1ccnc1)NC(=O)c1cnc(-c2ccccc2)nc1
4 (≈ 10.5 µM)	> 16	> 16	> 16	> 16	Cc1cc(C(=O)N[C@@H](Cn2ccnc2)C(=O)OC(C)C)nn1-c1ccccc1

SMILES	MIC (Candida tropicalis) [µg/mL]	MIC (Candida albicans [1]) [µg/mL]	MIC (Cryptococcus neoformans) [µg/mL]	MIC (Aspergillus fumigatus) [µg/mL]	MIC (Candida albicans [2]) [µg/mL]
CCC(C)n1ncn(-c2ccc(N3CCN(c4ccc(OCC5COC(Cn6cncn6)(c6ccc(Cl)cc6Cl)O5)cc4)CC3)cc2)c1=O (stereo not given) [ITRACONAZOLE]	0.0312 (≈ 0.0443 µM)	0.0312 (≈ 0.0443 µM)	1 (≈ 1.42 µM)	1 (≈ 1.42 µM)	0.125 (≈ 0.177 µM)
